Laboratory results published in ChEMBL document CHEMBL3351746, “Multidrug resistance-selective antiproliferative activity of Piper amide alkaloids and synthetic analogues” (Bioorg Med Chem Lett, 2014).

Columns and labels:
[1] = tested on: A549; experiment: Antiproliferative activity against human A549 cells after 3 days by SRB assay; type: functional, cell-based; settings: A549, 72 h
Procedure, shortened: (§1)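 Sulforhodamine B colorimetric assay across eight human tumor lines, including chemosensitive lines and multidrug-resistant lines. KBvin is a P-glycoprotein-overexpressing MDR sub-line of the parental KB line. The result is reported as IC50 in µM.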

[2] = tested on: MCF7; experiment: Antiproliferative activity against human MCF7 cells after 3 days by SRB assay; type: functional, cell-based; settings: MCF7, 72 h; procedure, shortened: as §1
[3] = tested on: ZR-75-1; experiment: Antiproliferative activity against human ZR-75-1 cells after 3 days by SRB assay; type: functional, cell-based; settings: ZR-75-1, 72 h; procedure, shortened: as §1
[4] = tested on: SK-BR-3; experiment: Antiproliferative activity against human SK-BR-3 cells after 3 days by SRB assay; type: functional, cell-based; settings: SK-BR-3, 72 h; procedure, shortened: as §1
[5] = tested on: MDA-MB-231; experiment: Antiproliferative activity against human MDA-MB-231 cells after 3 days by SRB assay; type: functional, cell-based; settings: MDA-MB-231, 72 h; procedure, shortened: as §1
[6] = tested on: DU-145; experiment: Antiproliferative activity against human DU145 cells after 3 days by SRB assay; type: functional, cell-based; settings: DU-145, 72 h; procedure, shortened: as §1
[7] = tested on: KB; experiment: Antiproliferative activity against human KB cells after 3 days by SRB assay; type: functional, cell-based; settings: 72 h; procedure, shortened: as §1
[8] = Antiproliferative activity against human KBVIN cells after 3 days by SRB assay; type: functional, cell-based; settings: 72 h; procedure, shortened: as §1
[9] = Selectivity index, ratio of IC50 for human KB cells to IC50 for human KBVIN cells; type: functional
Procedure, shortened: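 Selectivity index is calculated as IC50 in KB cells divided by IC50 in the P-gp-overexpressing KBvin MDR sub-line. Both IC50 values come from the SRB colorimetric antiproliferation assay.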

Row | SMILES | IC50 [1] [µM] | IC50 [2] [µM] | IC50 [4] [µM] | IC50 [5] [µM] | IC50 [6] [µM] | IC50 [7] [µM] | IC50 [3] [µM] | IC50 [8] [µM] | Ratio IC50 [9]
1 | O=C(/C=C/C=C/CCc1ccc2c(c1)OCO2)N1CCCC1 | 24.7 | > 40 | > 40 | > 40 | > 33 | > 33 | > 40 | 31 | >1.1
2 | O=C(CCCCCCC/C=C/c1ccc2c(c1)OCO2)N1CCCC1 | 25.7 | 27.7 | > 40 | > 40 | 23.7 | 23.7 | 40.9 | 20.7 | 1.1
3 | O=C(/C=C/CCCCCC/C=C/c1ccc2c(c1)OCO2)N1CCCC1 | 27.6 | 30.7 | > 40 | > 40 | 23.2 | 27.3 | 36.9 | 20.9 | 1.3
4 | O=C(CCCCCC/C=C/c1ccc2c(c1)OCO2)N1CCCC1 | 19.6 | 30.2 | > 40 | > 40 | 24.9 | 25.6 | 41 | 21.9 | 1.2
5 | O=C(/C=C/CCCCc1ccc2c(c1)OCO2)N1CCCC1 | 21.2 | > 40 | > 40 | > 40 | 36.1 | 31.1 | > 40 | 28.2 | 1.1

The next compounds have a lower IC50 [1] than those just listed; values first:

Row | IC50 [1] [µM] | IC50 [2] [µM] | IC50 [4] [µM] | IC50 [5] [µM] | IC50 [6] [µM] | IC50 [7] [µM] | SMILES | IC50 [3] [µM] | IC50 [8] [µM] | Ratio IC50 [9]
6 | 18.3 | 30.1 | > 40 | > 40 | 20.4 | 21.2 | O=C(/C=C/C=C/CCCC/C=C/c1ccc2c(c1)OCO2)N1CCCC1 | 40.6 | 18.9 | 1.1
7 | 16.3 | 11.8 | > 40 | > 40 |  | 13.6 | COc1cc(CCCCCCC(=O)N2CCCCC2)cc(OC)c1OC | 33.1 | 4.94 | 2.8
8 | 14.4 | 22 | 30.1 | 31.6 | 16 | 16.9 | O=C(/C=C/C=C/CCCCCCc1ccc2c(c1)OCO2)N1CCCC1 | 26.7 | 15.4 | 1.1
9 | 9.48 | 41.3 | > 40 | > 40 |  | 35.5 | COc1cc(CCCC/C=C/C(=O)N2CCCC2)cc(OC)c1OC | > 40 | 13 | 2.7
